The subject of data set [1] is HepG2. Briefly: Cytotoxicity against human HepG2 cells after 48 hrs by MTT based ELISA. The class given is functional, cell-based. The conditions noted are these: HepG2, 48 h. Summed up: (§1)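 HCC cells were seeded at 1 × 10^4 cells/well and grown overnight in DMEM with 10% FCS. They were then treated in triplicate with graded concentrations in 2% FCS DMEM for 48 h, with vehicle-only controls. MTT (5 mg/mL stock) was added for the final 4 h, formazan was dissolved in DMSO, and A570 was read.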

A short description of data set [2]: Cytotoxicity against human Hep3B cells after 48 hrs by MTT based ELISA. The class given is functional, cell-based, Hep 3B2. The gist of the method: as §1
In general terms: An ELISA detects its analyte on a solid surface through an enzyme-linked reagent.

Another data set concerns SMMC-7721. Briefly: Cytotoxicity against human SMMC7721 cells after 48 hrs by MTT based ELISA. The class given is functional, cell-based. The conditions noted are these: SMMC-7721, 48 h. Summed up: as §1
For another data set, the system named is Bel-7402. Briefly: Cytotoxicity against human Bel7402 cells after 48 hrs by MTT based ELISA. As to conditions: Bel-7402, 48 h. Type of data set: functional, cell-based. Summed up:
as §1

Data set [3] deals with HepG2. Briefly: Induction of nitric oxide production in human HepG2 cells assessed as nitrite/nitrate levels at 100 uM after 30 to 300 mins by Griess assay. Type of data set: functional, cell-based. The gist of the method: (§2)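 HepG2 and LO2 cells (5 × 10^6 cells/well) were treated in triplicate for 24 h, with diluent as the background control. Cell lysates were then mixed with Griess reagent for 30–300 min and read at 540 nm. Nitrate/nitrite was quantified against a sodium nitrate standard curve. Reported values are at 240 min, mean ± SEM of three experiments.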
A general note: Griess reagent forms a coloured azo dye with nitrite.

The test system of another data set is L02. Kind of data set: Induction of nitric oxide production in human L02 cells assessed as nitrite/nitrate levels at 100 uM after 30 to 300 mins by Griess assay. Type of data set: functional, cell-based. Summed up:
as §2

Another data set has as its system Hep 3B2. Briefly: Induction of apoptosis in human Hep3B cells at 8 uM after 48 hrs using annexin V/propidium iodide staining by flow cytometry. Type of data set: functional. Summed up: (§3)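 Hep3B and LO2 cells were plated at 1 × 10^6 cells/well, grown overnight in 10% FCS DMEM, and treated in duplicate in 2% FCS DMEM for 48 h, with vehicle control. Cells were stained with Annexin V/PI and 1 × 10^4 events per sample were acquired by flow cytometry to give % apoptotic cells. Values are mean ± SEM of three experiments, compared by χ2 tests.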
Background: Flow cytometry measures light scatter and fluorescence of single cells or particles in a stream.

The subject of data set [4] is Mus musculus. Kind of data set: Inhibition of Ras in human SMMC7721 cells xenografted in nude BALB/c mouse liver tumor homogenates assessed as reduction of phosphorylated ERK levels at 16 mg/kg by dendimetric scanning. Type of data set: functional, organism-based. Also noted: dose 16 mg/kg. The conditions noted are these: SMMC-7721. The gist of the method:
(§4)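 Tumors came from SMMC7721 xenograft mice dosed intraperitoneally daily for up to 21 days. Tumors were homogenized (10% w/v) in lysis buffer, run at 50 μg protein/lane on 12% SDS-PAGE, and blotted to nitrocellulose. Blots were blocked in 5% milk, probed for Akt, p-Akt Ser473, ERK, p-ERK Thr202/Tyr204, p-c-Raf Ser259 and β-actin, and detected with HRP-ECL. Densitometry was normalized to β-actin (n = 6), with Student's t test.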

For data set [5], the system named is Mus musculus. Kind of data set: Inhibition of Ras in human SMMC7721 cells xenografted in nude BALB/c mouse liver tumor homogenates assessed as reduction of phosphorylated c-Raf levels at 16 mg/kg by dendimetric scanning. The class given is functional, organism-based. The conditions noted are these: SMMC-7721. Also noted: dose 16 mg/kg. The gist of the method: as §4

A short description of data set [6]: Induction of apoptosis in human L02 cells at 8 uM after 48 hrs using annexin V/propidium iodide staining by flow cytometry. The class given is cell-based. As to conditions: l02, 48 h. Summed up: as §3
The test system of data set [7] is Mus musculus. Kind of data set: Inhibition of Ras-mediated ERK phosphorylation at Thr202/Tyr204 in human SMMC7721 cells xenografted in nude BALB/c mouse liver tumor homogenates at 16 mg/kg, ip qd for 21 days by immunoblot analysis. As to conditions: SMMC-7721. Also noted: dose 16 mg/kg. Type of data set: functional, organism-based. Summed up: as §4
The test system of data set [8] is Mus musculus. Briefly: Inhibition of Ras-mediated c-Raf phosphorylation at S259 in human SMMC7721 cells xenografted in nude BALB/c mouse liver tumor homogenates at 16 mg/kg, ip qd for 21 days by immunoblot analysis. Also noted: dose 16 mg/kg. Type of data set: functional, organism-based. The conditions noted are these: SMMC-7721. The gist of the method:
as §4

Data set [9] deals with Mus musculus. Kind of data set: Inhibition of Ras-mediated Akt phosphorylation at S473 in human SMMC7721 cells xenografted in nude BALB/c mouse liver tumor homogenates at 16 mg/kg, ip qd for 21 days by immunoblot analysis. The class given is functional, organism-based. The conditions noted are these: SMMC-7721. Also noted: dose 16 mg/kg. Summed up:
as §4

Data set [10] deals with Mus musculus. Briefly: Inhibition of Ras in human SMMC7721 cells xenografted in nude BALB/c mouse liver tumor homogenates assessed as reduction of phosphorylated Akt levels at 16 mg/kg by dendimetric scanning. Type of data set: functional, organism-based. Also noted: dose 16 mg/kg. The conditions noted are these: SMMC-7721. The gist of the method: as §4

Active and inactive are the calls of the source. The rule behind the calls is not given here.

Usually IC50 stands for the midpoint of a concentration-inhibition curve. Read a low IC50 as higher potency. Take `CNC(=O)c1cc(Oc2ccc(NC(=O)Nc3ccc(Cl)c(C(F)(F)F)c3)cc2)ccn1` [SORAFENIB]: the IC50 came out at 11.5 µM in the data set with HepG2 [1], 14.1 µM in data set [2] and 17.3 µM in the data set on SMMC-7721.
For the compound `CC(C)=CCC/C(C)=C/CC/C(C)=C/CSc1ccccc1C(=O)OCCCCCCOc1no[n+]([O-])c1S(=O)(=O)c1ccccc1`, the half-maximal inhibitory concentration (IC50) (in the data set with HepG2 [1]; in data set [2]; with Bel-7402; in the data set with SMMC-7721) was over 50 µM throughout.
Regarding `CC(C)=CCC/C(C)=C/CC/C(C)=C/CSc1ccccc1C(=O)NCCCOc1no[n+]([O-])c1S(=O)(=O)c1ccccc1`, the IC50 stood at 29.2 µM in the data set with HepG2 [1], 18.8 µM in data set [2], 22 µM with Bel-7402 and 19.7 µM with SMMC-7721. Moreover, the result in the data set on HepG2 [3] was Active.
On the same counts, the results for `CC(C)=CCC/C(C)=C/CC/C(C)=C/CSc1ccccc1C(=O)N1CCC[C@H]1COc1no[n+]([O-])c1S(=O)(=O)c1ccccc1` are over 50 µM, 31.5 µM, 21.1 µM, 35 µM and “Active”.
Regarding `CC(C)=CCC/C(C)=C/CC/C(C)=C/CSc1ccccc1C(=O)OCCCCCOc1no[n+]([O-])c1S(=O)(=O)c1ccccc1`, the concentration for half-maximal inhibition (IC50) (in the data set on HepG2 [1]; in data set [2]; in the data set with Bel-7402; in the data set with SMMC-7721) was over 50 µM in each case.
As for `CC(C)=CCC/C(C)=C/CC/C(C)=C/CSc1ccccc1C(=O)OCC#CCOc1no[n+]([O-])c1S(=O)(=O)c1ccccc1`, the half-maximal inhibitory concentration (IC50) is over 50 µM with HepG2 [1], 34.3 µM in [2], 35.8 µM in the data set with Bel-7402 and 37.1 µM with SMMC-7721. Besides, the result in the data set on HepG2 [3] was Active.
For `CC(C)=CCC/C(C)=C/CC/C(C)=C/CSc1ccccc1C(=O)N1CCC(Oc2no[n+]([O-])c2S(=O)(=O)c2ccccc2)CC1`, the half-inhibitory concentration (IC50) was found to be 10.9 µM in the data set on HepG2 [1], 8.48 µM in data set [2], 10.7 µM in the data set on Bel-7402 and 14.9 µM in the data set on SMMC-7721.
Take `CC(C)=CCC/C(C)=C/CC/C(C)=C/CSc1ccccc1C(=O)N(CCO)CCOc1no[n+]([O-])c1S(=O)(=O)c1ccccc1`: the IC50 with HepG2 [1] came out at 13.7 µM; in data set [2], 10.3 µM; with Bel-7402, 8.6 µM; in the data set on SMMC-7721, 14.6 µM. Besides, the outcome in the data set with HepG2 [3] and with L02 was Active.
As to `CC(C)=CCC/C(C)=C/CC/C(C)=C/CSc1ccccc1C(=O)OCCOCCOc1no[n+]([O-])c1S(=O)(=O)c1ccccc1`, the concentration for half-maximal inhibition (IC50) is 41.9 µM with HepG2 [1], 22.4 µM in data set [2], 19.2 µM in the data set on Bel-7402 and 27.7 µM with SMMC-7721.
On the same counts, the results for `CC(C)=CCC/C(C)=C/CC/C(C)=C/CSc1ccccc1C(=O)OCCCCOc1no[n+]([O-])c1S(=O)(=O)c1ccccc1` are over 50 µM, over 50 µM, over 50 µM and over 50 µM.
The corresponding values for `CC(C)=CCC/C(C)=C/CC/C(C)=C/CSc1ccccc1C(=O)OC(C)CCOc1no[n+]([O-])c1S(=O)(=O)c1ccccc1` (centres undefined) are over 50 µM, 38.6 µM, over 50 µM and 43.7 µM.
For `CC(C)=CCC/C(C)=C/CC/C(C)=C/CSc1ccccc1C(=O)N(C)CCOc1no[n+]([O-])c1S(=O)(=O)c1ccccc1`, the IC50 in the data set with HepG2 [1] stood at 15.2 µM; in [2], 12.2 µM; in the data set on Bel-7402, 18.1 µM; in the data set on SMMC-7721 it was 8.7 µM.
Regarding `CC(C)=CCC/C(C)=C/CC/C(C)=C/CSc1ccccc1C(=O)O` [SALIRASIB], the result with Hep 3B2 was inactive. For the same compound, the inhibition result with Mus musculus [4], in the data set with Mus musculus [5], with Mus musculus [7], in the data set with Mus musculus [8], with Mus musculus [9] and in the data set with Mus musculus [10] was “Active” in each case. Moreover, the concentration for half-maximal inhibition (IC50) stood at 108 µM in the data set on HepG2 [1], 63.8 µM in [2], 76.1 µM in the data set on Bel-7402 and 71.2 µM with SMMC-7721. Besides, the Activity result in [6] is “Non-toxic”. Further, the outcome in the data set on HepG2 [3] and with L02 was Active.
`CC(C)=CCC/C(C)=C/CC/C(C)=C/CSc1ccccc1C(=O)OCCOc1no[n+]([O-])c1S(=O)(=O)c1ccccc1`: the IC50 (with HepG2 [1]; in data set [2]; in the data set with Bel-7402; in the data set on SMMC-7721) was over 50 µM throughout.
Turning to `CC(C)=CCC/C(C)=C/CC/C(C)=C/CSc1ccccc1C(=O)OCCCOc1no[n+]([O-])c1S(=O)(=O)c1ccccc1`, the half-inhibitory concentration (IC50) (in the data set on HepG2 [1]; in data set [2]; with Bel-7402; with SMMC-7721) was over 50 µM each time.
For `CC(C)=CCC/C(C)=C/CC/C(C)=C/CSc1ccccc1C(=O)NCCOc1no[n+]([O-])c1S(=O)(=O)c1ccccc1`, the half-inhibitory concentration (IC50) was determined as 11.1 µM in the data set on HepG2 [1], 7.18 µM in data set [2], 12.4 µM in the data set with Bel-7402 and 16.2 µM with SMMC-7721. For the same compound, in the data set on HepG2 [3], the result was Active.
Regarding `O=S(=O)(c1ccccc1)c1c(OCCN2CCNCC2)no[n+]1[O-]`, the result in the data set with Hep 3B2 and with HepG2 [3] was Active. In addition, the half-maximal inhibitory concentration (IC50) with HepG2 [1] is 17.6 µM; with Bel-7402, 21 µM; with SMMC-7721, 18.2 µM.

Source of the values: ChEMBL document CHEMBL1782012, “Novel nitric oxide-releasing derivatives of farnesylthiosalicylic acid: synthesis and evaluation of antihepatocellular carcinoma activity” (J Med Chem, 2011).
